Assay [1] is filed under the species Rattus norvegicus. Nature of the assay: Selectivity ratio of IC50 for rat GluA1 receptor flip form to IC50 for rat GluN1/2A receptor. Put shortly: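 Ratio IC50(GluA1)/IC50(GluN1/2A), each IC50 from composite dose−response data of 5 to 10 oocytes in two-electrode voltage clamp. GluA1_i driven by 300 μM glutamate; GluN1/2A driven by 100 μM glutamate plus 100 μM glycine; antagonist coapplied.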

For assay [2], the species on record is Rattus norvegicus. As to the kind of experiment: Selectivity ratio of IC50 for rat GluN1/2A receptor to IC50 for rat GluA1 receptor flip form. Summed up:
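Ratio IC50(GluN1/2A)/IC50(GluA1), each IC50 from composite dose−response data of 5 to 10 oocytes in two-electrode voltage clamp. GluA1_i driven by 300 μM glutamate; GluN1/2A driven by 100 μM glutamate plus 100 μM glycine; antagonist coapplied.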

In assay [3] the target is Glutamate NMDA receptor; Grin1/Grin2a (Rattus norvegicus, UniProt P35439+Q00959). As to the kind of experiment: Inhibition of rat GluN1/2A receptor expressed in Xenopus laevis oocyte assessed as glutamate and glycine-induced current at holding potentials from -80 to -40 mV by two electrode voltage clamp analysis. Summed up: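 Oocytes injected with 25 nL GluN1/N2A cRNA (1:1, 0.05 ng/nL), held at 17 °C in Barth's medium with gentamicin, recorded 3−6 days later by two-electrode voltage clamp in frog Ringer's. Current evoked by 100 μM L-glutamate plus 100 μM glycine, antagonist coapplied at rising levels; holding potentials −40, −60, −80 mV. IC50 from logistic fit, triplicate curves.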
Background: Two-electrode voltage clamp is typically applied to oocytes expressing channels or transporters.

The next assay addresses Glutamate receptor 1 (Rattus norvegicus, UniProt P19490). Nature of the assay: Inhibition of rat GluA1 receptor flip form expressed in Xenopus laevis oocyte assessed as glutamate-induced current at holding potentials from -80 to -40 mV by two electrode voltage clamp analysis. Put shortly: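 Oocytes injected with 25 nL GluA1_i cRNA (1 ng/nL), kept at 17 °C in Barth's medium with gentamicin, recorded 3−6 days later under two-electrode voltage clamp in frog Ringer's superfusion. Current evoked by 300 μM L-glutamate, then increasing antagonist coapplied with agonist; holding potentials −40, −60, −80 mV. Per-oocyte logistic fit for IC50, triplicate curves.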

A value given as a limit tells only on which side of the number the result lay.

Sequence of Glutamate NMDA receptor; Grin1/Grin2a (Q00959 whole entry, other chains not shown): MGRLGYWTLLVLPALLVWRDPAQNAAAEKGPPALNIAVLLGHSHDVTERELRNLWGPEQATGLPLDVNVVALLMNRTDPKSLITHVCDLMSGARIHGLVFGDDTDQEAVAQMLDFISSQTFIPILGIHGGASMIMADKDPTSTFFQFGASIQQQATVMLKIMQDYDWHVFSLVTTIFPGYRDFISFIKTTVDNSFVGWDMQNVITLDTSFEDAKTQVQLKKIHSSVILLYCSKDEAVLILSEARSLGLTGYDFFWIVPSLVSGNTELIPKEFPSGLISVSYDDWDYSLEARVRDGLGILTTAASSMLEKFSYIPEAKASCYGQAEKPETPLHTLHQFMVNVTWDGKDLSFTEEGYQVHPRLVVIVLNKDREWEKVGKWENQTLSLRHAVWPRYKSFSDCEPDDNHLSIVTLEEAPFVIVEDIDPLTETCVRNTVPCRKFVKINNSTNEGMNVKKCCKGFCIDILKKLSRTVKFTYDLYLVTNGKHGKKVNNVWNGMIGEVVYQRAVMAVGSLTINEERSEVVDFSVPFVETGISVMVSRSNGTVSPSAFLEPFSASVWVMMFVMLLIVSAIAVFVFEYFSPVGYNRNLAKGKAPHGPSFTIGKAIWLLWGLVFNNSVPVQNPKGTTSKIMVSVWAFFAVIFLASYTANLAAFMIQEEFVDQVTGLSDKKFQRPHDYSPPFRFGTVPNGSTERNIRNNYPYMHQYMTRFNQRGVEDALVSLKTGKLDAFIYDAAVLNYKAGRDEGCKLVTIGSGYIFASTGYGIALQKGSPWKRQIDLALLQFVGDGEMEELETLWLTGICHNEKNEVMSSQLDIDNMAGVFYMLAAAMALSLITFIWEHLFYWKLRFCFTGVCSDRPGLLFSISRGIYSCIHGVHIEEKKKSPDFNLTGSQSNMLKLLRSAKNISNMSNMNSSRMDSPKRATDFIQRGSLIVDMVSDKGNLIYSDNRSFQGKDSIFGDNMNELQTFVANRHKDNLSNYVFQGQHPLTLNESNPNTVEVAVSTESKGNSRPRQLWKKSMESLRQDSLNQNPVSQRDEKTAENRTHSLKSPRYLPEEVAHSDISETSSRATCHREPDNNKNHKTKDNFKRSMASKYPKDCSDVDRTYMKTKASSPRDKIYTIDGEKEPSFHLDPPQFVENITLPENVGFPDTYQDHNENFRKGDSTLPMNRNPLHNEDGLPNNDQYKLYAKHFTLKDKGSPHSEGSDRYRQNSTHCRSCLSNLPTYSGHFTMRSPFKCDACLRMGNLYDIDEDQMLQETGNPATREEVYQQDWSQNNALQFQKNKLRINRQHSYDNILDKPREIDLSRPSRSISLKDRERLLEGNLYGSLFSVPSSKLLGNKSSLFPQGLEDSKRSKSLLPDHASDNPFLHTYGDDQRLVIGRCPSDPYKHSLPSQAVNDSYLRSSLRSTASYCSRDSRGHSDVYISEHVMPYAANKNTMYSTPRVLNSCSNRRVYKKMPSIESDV
Sequence of Glutamate receptor 1 (P19490 whole entry, the tested form may be a part): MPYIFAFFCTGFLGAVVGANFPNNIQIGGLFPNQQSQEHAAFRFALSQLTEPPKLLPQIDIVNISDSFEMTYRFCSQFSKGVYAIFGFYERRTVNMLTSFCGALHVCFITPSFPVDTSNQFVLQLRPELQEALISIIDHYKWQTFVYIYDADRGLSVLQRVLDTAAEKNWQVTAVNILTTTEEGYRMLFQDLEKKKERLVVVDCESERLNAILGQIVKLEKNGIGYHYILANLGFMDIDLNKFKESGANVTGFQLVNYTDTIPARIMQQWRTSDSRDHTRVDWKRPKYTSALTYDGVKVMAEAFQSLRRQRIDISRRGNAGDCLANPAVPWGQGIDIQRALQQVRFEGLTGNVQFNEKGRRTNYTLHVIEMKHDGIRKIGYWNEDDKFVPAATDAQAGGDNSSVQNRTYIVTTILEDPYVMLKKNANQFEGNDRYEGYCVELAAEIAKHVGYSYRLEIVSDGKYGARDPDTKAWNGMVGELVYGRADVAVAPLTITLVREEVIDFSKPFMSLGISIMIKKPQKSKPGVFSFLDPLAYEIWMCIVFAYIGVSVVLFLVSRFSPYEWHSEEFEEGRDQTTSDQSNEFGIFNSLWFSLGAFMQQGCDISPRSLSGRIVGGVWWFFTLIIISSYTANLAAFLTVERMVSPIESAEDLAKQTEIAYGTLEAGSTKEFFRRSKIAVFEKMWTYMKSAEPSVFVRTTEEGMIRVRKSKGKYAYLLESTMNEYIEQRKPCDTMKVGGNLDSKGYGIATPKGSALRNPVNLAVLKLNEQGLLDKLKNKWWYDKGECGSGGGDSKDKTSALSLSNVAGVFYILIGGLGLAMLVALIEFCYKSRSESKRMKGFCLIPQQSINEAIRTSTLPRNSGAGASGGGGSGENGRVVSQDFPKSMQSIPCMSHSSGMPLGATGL

Broadly, the IC50 is the concentration that gives 50% inhibition. On to `N=C(N)NCCC[C@H](N)C(=O)NCCCCCCCNCCCCCNC(=O)[C@H](CC(N)=O)NC(=O)Cc1ccc(O)cc1O`, for which the results for the Ratio IC50 in the assay filed under Rattus norvegicus [1] and in the assay filed under Rattus norvegicus [2] were 0.09 and 11, respectively. The 50% inhibitory concentration (IC50) in assay [3] was 842 nM; at Glutamate receptor 1, 78 nM.

With `N=C(N)NCC[C@@H](N)C(=O)NCCCCCNCCCCCCCNC(=O)[C@@H](NC(=O)Cc1ccc(O)cc1O)c1c[nH]c2ccccc12`, the Ratio IC50 in the assay listed under Rattus norvegicus [1] is 3.4.

Regarding `N=C(N)NCCC[C@H](N)C(=O)NCCCCCCCCCNCCCNC(=O)[C@H](CC(N)=O)NC(=O)Cc1ccc(O)cc1O`, the Ratio IC50 in the assay listed under Rattus norvegicus [1] and in the assay listed under Rattus norvegicus [2] was less than 0.06 each time. Besides, the IC50 was greater than 3000 nM in assay [3] and 171 nM on Glutamate receptor 1.

`N=C(N)NCCC[C@H](N)C(=O)NCCCCCNCCCCCCCNC(=O)[C@H](CC(N)=O)NC(=O)Cc1ccc(O)cc1O`: the Ratio IC50 in the assay filed under Rattus norvegicus [1] stood at 7.

As for `N=C(N)NCC[C@@H](N)C(=O)NCCCCCNCCCCCCCNC(=O)[C@H](CC(=O)O)NC(=O)Cc1ccc(O)cc1O`, the Ratio IC50 was found to be 0.07 in the assay listed under Rattus norvegicus [1] and 13 in the assay filed under Rattus norvegicus [2]. For the same compound, the IC50 amounted to 2230 nM in assay [3] and 167 nM at Glutamate receptor 1.

Regarding `N=C(N)NCCC[C@H](N)C(=O)NCCCCCCNCCCCCCNC(=O)[C@H](CC(N)=O)NC(=O)Cc1ccc(O)cc1O`, in the assay listed under Rattus norvegicus [1], the Ratio IC50 was found to be 2. Further, the IC50 in assay [3] stood at 21 nM; at Glutamate receptor 1, 46 nM.

With `NC(=O)C[C@H](NC(=O)Cc1ccc(O)cc1O)C(=O)NCCCCCCCCNCCCCNC(=O)[C@@H](N)CCCN=C(N)N`, the concentration for half-maximal inhibition (IC50) in assay [3] was 8 nM; on Glutamate receptor 1, 83 nM.

Consider `NC(=O)C[C@H](NC(=O)Cc1ccc(O)cc1O)C(=O)NCCCCCCCCCNCCCNC(=O)[C@@H](N)CCCN=C(N)N`, for which the IC50 is 14 nM in assay [3] and 454 nM on Glutamate receptor 1.

Consider `N=C(N)NCCC[C@H](N)C(=O)NCCCNCCCNCCCCCNC(=O)[C@H](CC(N)=O)NC(=O)Cc1ccc(O)cc1O`, for which the Ratio IC50 in the assay listed under Rattus norvegicus [1] amounted to 8. Further, the IC50 in assay [3] amounted to 10 nM.

For `NC(=O)C[C@H](NC(=O)Cc1ccc(O)cc1O)C(=O)NCCCCCCCNCCCCCNC(=O)[C@@H](N)CCCN=C(N)N`, the IC50 stood at 17 nM in assay [3] and 118 nM at Glutamate receptor 1.

For the compound `N=C(N)NCCC[C@H](N)C(=O)NCCCCNCCCCCCCCNC(=O)[C@H](CC(N)=O)NC(=O)Cc1ccc(O)cc1O`, the Ratio IC50 in the assay filed under Rattus norvegicus [1] stood at 10.

In the case of `N=C(N)NCCC[C@H](N)C(=O)NCCCNCCCCCCCCCNC(=O)[C@H](CC(N)=O)NC(=O)Cc1ccc(O)cc1O`, in the assay filed under Rattus norvegicus [1], the Ratio IC50 came to 32.

As for `N=C(N)NCCC[C@H](N)C(=O)NCCCCCCCCNCCCCNC(=O)[C@H](CC(N)=O)NC(=O)Cc1ccc(O)cc1O`, the Ratio IC50 in the assay filed under Rattus norvegicus [1] was 0.08; in the assay listed under Rattus norvegicus [2], 12. In addition, the IC50 came to 231 nM in assay [3] and 19 nM at Glutamate receptor 1.

The values are drawn from ChEMBL document CHEMBL2311516, “Structure-activity relationship studies of argiotoxins: selective and potent inhibitors of ionotropic glutamate receptors” (J Med Chem, 2013).
